# Hits are enriched below; roughly 6.4% of the tested compounds scored in any of these assays.
# EBV gp42 block: EBV gp42 inhibition; inhibition, % (tested at 21.74 µM); Fluorescence polarization binding assay, mP read-out; 220,000 tested, 0.42% active; in the data active = inhibition above about 50%
# Target sequence (Q1HVG2 whole entry, looked up): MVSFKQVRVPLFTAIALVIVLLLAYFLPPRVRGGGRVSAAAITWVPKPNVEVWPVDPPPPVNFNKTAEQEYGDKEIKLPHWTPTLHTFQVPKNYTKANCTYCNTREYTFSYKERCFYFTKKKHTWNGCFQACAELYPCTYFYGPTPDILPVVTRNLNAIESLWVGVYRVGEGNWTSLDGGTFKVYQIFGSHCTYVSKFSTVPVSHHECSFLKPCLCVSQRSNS
# TbMetRS inhib: Trypanosoma brucei MetRS inhibition | inhibition, % at 11.9 µM | 360,000 tested, 0.4% active | AID 624268 | purified T. brucei MetRS, ATP depletion, Kinase-Glo luminescence;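 active = inhibition above a per-plate cutoff of the control wells' mean inhibition plus 3 SD, cut at about 5.5% in these data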
#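 Assay system: T. brucei methionyl-tRNA synthetase, purified | Medium: HEPES buffer with MgCl2, KCl, DTT, spermine, BSA, pyrophosphatase | Compound: 11.9 µM single point | Incubation: 15 min enzyme-compound preincubation, 2 h reaction, 10 min detection, 25 °C | Measured by: Kinase-Glo luciferase luminescence reporting remaining unconsumed ATP | Measure: % inhibition normalized to control-well medians | Replication: Singlicate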
# CHOP inhibitor: CHOP inhibition in unfolded protein response; CHO-K1 CHOP-promoter luciferase, tunicamycin-induced, 15-18 h; 220,000 tested, 3.8% active; AID 2732; inhibition, % at 10 µM;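 active = compounds that reduced the stress-induced luciferase reporter signal by more than about 70% of percent inhibition, limit read from the data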
# MPTP block: blocks calcium-induced mitochondrial swelling. inhibition, % at 10 µM. 360,000 tested, 1.4% active. isolated mouse mitochondria, Ca2+ swelling absorbance, 30 min;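 active = inhibition of 50% or more, scaled per plate between neutral and stimulator controls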
# NR3A LBD binder: NR3A (human) ligand-binding domain modulation | NR3A LBD differential scanning fluorimetry, Tm shift; 0% = protein alone, 100% = glycine-bound protein | Tm shift relative to glycine control, % at 25 µM | 340,000 tested, 2.5% active | AID 1259313;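 active = melting temperature shift of at least 10% of the positive control shift, at one fixed dose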
# WT yeast gro inh: growth inhibition of WT yeast, mitochondrial fusion screen; mitochondrial fusion phenotypic screen, WT strain; 190,000 tested, 2.1% active; inhibition, % at 10 µM; in the data active = inhibition above about 58%; tested in S. cerevisiae
# MPTP counter: mitochondrial membrane potential, counter-screen; shares compounds with MPTP block; isolated mitochondria, Rhodamine 123 fluorescence; inhibition, % at 10 µM; 5,000 tested, 78% active; AID 624504; in the data active = inhibition above about 22%
# MPTP abs DR: MPTP inhibition, dose response swelling confirmation | shares compounds with MPTP block | AID 651561 | IC50, µM | 780 tested, 58% active | isolated mitochondria swelling, absorbance; in the data active = IC50 below about 20 µM
# MPTP counter DR: active in counter-screen for permeability transition pore inhibitors | shares compounds with MPTP block | isolated mitochondria counterscreen, fluorescence read-out | IC50, µM | 780 tested, 49% active; in the data active = IC50 below about 80 µM
# Hits are given with their value; – = inactive; · = no result given.
SMILES,EBV gp42 block,TbMetRS inhib,CHOP inhibitor,MPTP block,NR3A LBD binder,WT yeast gro inh,MPTP counter,others
Cc1nc(C(C)N(C)Cc2c(C(=O)N3CCCCC3)nc3c(C)cccn23)c(C)s1 (stereo not drawn),–,–,–,–,–,–,·,
CC1CCCN(CCC(=O)c2ccc(Br)cc2)C1 (stereo not drawn),–,–,–,114.1,–,–,–,MPTP abs DR=5.67;MPTP counter DR=–
COC(=O)c1cc(NC(=O)C2(S(=O)(=O)c3ccc(C)cc3)CC2)cc(C(=O)OC)c1,–,–,–,–,–,–,·,
CCCc1cc(Nc2ccccc2)n2ncnc2n1,·,–,·,–,–,·,·,
COc1ccc(NC(=S)Nc2nc(CC(=O)Nc3ccccc3OC)cs2)cc1,–,–,–,75.4,–,–,79.1,
O=C(O)CC1S/C(=N/N=C/C=C/c2ccccc2)NC1=O (stereo not drawn),–,–,–,–,–,–,·,
FC(F)Oc1ccc(NC(=S)NC23CC4CC(CC(C4)C2)C3)cc1,·,–,·,54,12,·,95,
CC1CCC(NC(=O)c2cccc(S(=O)(=O)N3CCN(c4ccccc4)CC3)c2)CC1 (stereo not drawn),·,–,·,76,–,·,–,MPTP abs DR=–;MPTP counter DR=–
NC(=S)NN=C1c2cc(Cl)ccc2-c2c1cc(Cl)cc2[N+](=O)[O-],·,–,·,93,12,·,74,
CN(/N=C/c1cccnc1)c1cnn(-c2ccc(F)c(Cl)c2)c(=O)c1Cl,–,–,–,–,–,–,·,
NCCCCCCNS(=O)(=O)c1cccc2c(Cl)cccc12,·,–,–,108.1,–,·,–,MPTP abs DR=7.44;MPTP counter DR=46.5
Cc1cccc(C)c1NC(=O)C1(C)CN(S(C)(=O)=O)CC(=O)N1Cc1cccc(F)c1 (stereo not drawn),·,–,·,–,·,·,·,
CCN1CCN(CCNC(=O)c2ccc3nc(-c4cccc(C)c4)c(-c4cccc(C)c4)nc3c2)CC1,·,–,·,96,–,·,–,
COc1ccc(CCNCC(O)COc2ccc(OC)cc2C(C)(C)C)cc1 (stereo not drawn),·,–,·,80.5,–,·,–,MPTP abs DR=6.15;MPTP counter DR=41.1
Cc1c(C(=O)NC2CCN(Cc3ccccc3)C2)oc2c(Cl)cccc12 (stereo not drawn),·,–,·,63,–,·,–,MPTP abs DR=–;MPTP counter DR=–
Cc1ccc(C(C)C)c(OCC(O)CN2CCc3ccccc3C2)c1 (stereo not drawn),·,–,·,98,–,·,92,
c1cc2c3c(cccc3c1)C(N1CCOCC1)=N2,–,–,–,–,–,·,·,
CSc1nc(N)nc(SCC(=O)Nc2ccc(Cl)cc2)c1C#N,–,–,–,85,29,–,82,
CCOc1cc(/C=N/O)ccc1OCC(=O)Nc1cccc(C)c1,–,–,–,–,–,–,·,
COc1ccc(OCCOC(=O)CNC(=O)c2ccc(Cl)cc2Cl)cc1,·,–,·,–,–,·,·,
O=C(Nc1ccc(C(F)(F)F)cc1)C1CCN(S(=O)(=O)c2ccc(N3CCCC3=O)cc2)CC1,·,–,·,92.1,–,·,88.5,
Cc1cccc(C)c1NC(=O)C(Cl)=C(Cl)Cl,–,–,–,–,–,–,·,
Cc1nn(CCc2nn[nH]n2)c2nc(-c3ccc(C4CCCCC4)cc3)cc(C(F)(F)F)c12,–,–,106.4,59.1,–,98.2,25.6,
C1CCN(CCCNC2C3CC4CC(C3)CC2C4)C1 (stereo not drawn),–,–,–,–,–,–,·,
CN(CC(=O)Nc1ccc(Cl)cc1)C(=O)CN1C(=O)C2CCCCC2C1=O (stereo not drawn),·,–,·,–,·,·,·,
SMILES,EBV gp42 block,TbMetRS inhib,CHOP inhibitor,MPTP block,NR3A LBD binder,WT yeast gro inh,MPTP counter,others
Cc1cccn2cc(CNC(=O)C3CCCCC3)nc12,–,–,–,–,–,–,·,
CCN(CC)c1ccc(NC(=O)/C=C/c2cc(Br)ccc2OC)cc1,–,–,–,–,–,–,·,
CCOC(=O)c1sc(NC(=O)CSc2n[nH]c(-c3ccccc3)n2)c(C#N)c1C,–,–,–,100,27,77,71,
Cc1nc2ccccc2c2oc(C(=O)NC3CC3)cc12,–,–,–,–,–,–,·,
CCOc1cc(CNCCCN2CCOCC2)cc(Br)c1OCc1ccccc1Cl,–,–,–,100,–,–,–,
CCOC(=O)COn1c(=O)c(C)[n+]([O-])c2ccccc21,–,–,–,–,–,–,·,
NNc1nc(Nc2ccccc2)nc(Nc2ccccc2)n1,–,–,–,–,–,–,·,
Nc1ccccc1C(=O)NC12CC3CC(CC(C3)C1)C2,·,–,·,–,–,·,·,
